Measurements as given in ChEMBL document CHEMBL4020840, “Synthesis and Biological Evaluation of Selenium-Containing 4-Anilinoquinazoline Derivatives as Novel Antimitotic Agents” (J Med Chem, 2018).
Where a name gives a salt, the structure may show the parent alone. Calls of active or inactive are those of the source. The rule behind the calls is not given here.

Test system: A549
Assay: Growth inhibition of human A549 cells after 48 hrs by MTT assay
Assay type: functional, cell-based
Conditions: A549, 48 h

IC50 [nM]	Compound
5520	COc1ccc(N(C)c2nc(C)nc3ccccc23)cc1OCCCCCC[Se]C#N
2440	COc1ccc(N(C)c2nc(C)nc3ccccc23)cc1OCCCCC[Se]C#N
353	COc1ccc(N(C)c2nc(C)nc3ccccc23)cc1C(=O)OCC[Se]C#N
2900	COc1cccc2c1C(=O)c1c(O)c3c(c(O)c1C2=O)C[C@@](O)(C(=O)CO)C[C@@H]3O[C@H]1C[C@H](N)[C@H](O)[C@H](C)O1 [DOXORUBICIN]
13	COc1ccc(N(C)c2nc(C)nc3ccccc23)cc1OCC[Se]C#N
1200	COc1ccc(N(C)c2nc(C)nc3ccccc23)cc1OCCCC[Se]C#N
592	COc1ccc(N(C)c2nc(C)nc3ccccc23)cc1C(=O)OCCCCC[Se]C#N

Compound	IC50 [nM]
COc1ccc(N(C)c2nc(C)nc3ccccc23)cc1[Se]C	11
Cc1nc(N(C)c2ccc(OCC[Se]C#N)cc2)c2ccccc2n1	893
Cc1nc(N(C)c2ccc([Se]C#N)c(F)c2)c2ccccc2n1	4

Test system: A549
Assay: Cell cycle arrest in human A549 cells assessed as accumulation at G2/M phase up to 24 hrs by propidium iodide staining based flow cytometry
Assay type: functional
Conditions: not given
Method in brief: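 A549 seeded in six-well plates at 3 × 10⁵ cells/well and treated for 12 or 24 h; vehicle 0.01% DMSO. Cells fixed overnight in ice-cold 70% ethanol, treated with RNase A at 37 °C for 30 min, then stained with PI at 4 °C for 30 min. About 10 000 events acquired by flow cytometry at 488 nm; three experiments.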

Compound	Activity
C[Se]c1ccc(N(C)c2nc(C)nc3ccccc23)cc1F [listing 1 of 2 here]	Dose-dependent effect

Test system: not listed separately
Assay: Growth inhibition of human HepG2/DOX cells after 48 hrs by MTT assay
Assay type: functional, cell-based
Conditions: not given
Method in brief: (§1)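 MTT assay: log-phase cells plated at 5 × 10³/well for 24 h, then exposed to a range of test concentrations for 48 h. MTT (5 mg/mL) added for 4 h, formazan dissolved in DMSO, absorbance read at 570 nm. IC50 is the concentration giving 50% growth inhibition, from dose-response curves; at least three independent experiments, mean ± SE.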

Compound	IC50 [nM]
COc1ccc(/C=C\c2cc(OC)c(OC)c(OC)c2)cc1O [COMBRETASTATIN A4]	27
COc1cccc2c1C(=O)c1c(O)c3c(c(O)c1C2=O)C[C@@](O)(C(=O)CO)C[C@@H]3O[C@H]1C[C@H](N)[C@H](O)[C@H](C)O1 [DOXORUBICIN]	> 10000

Test system: RKO
Assay: Growth inhibition of human RKO cells after 48 hrs by MTT assay
Assay type: functional, cell-based
Conditions: not given
Method in brief: as §1

Compound	IC50 [nM]
COc1ccc(N(C)c2nc(C)nc3ccccc23)cc1OCCCCCC[Se]C#N	1540
COc1ccc(N(C)c2nc(C)nc3ccccc23)cc1[Se]C	11
COc1ccc(N(C)c2nc(C)nc3ccccc23)cc1OCCCCC[Se]C#N	3560
COc1ccc(N(C)c2nc(C)nc3ccccc23)cc1C(=O)OCC[Se]C#N	2390
Cc1nc(N(C)c2ccc(OCC[Se]C#N)cc2)c2ccccc2n1	652
Cc1nc(N(C)c2ccc([Se]C#N)c(F)c2)c2ccccc2n1	8
COc1ccc(N(C)c2nc(C)nc3ccccc23)cc1OCC[Se]C#N	27
COc1ccc(N(C)c2nc(C)nc3ccccc23)cc1OCCCC[Se]C#N	1360
COc1ccc(N(C)c2nc(C)nc3ccccc23)cc1C(=O)OCCCCC[Se]C#N	356

Test system: HCT-116
Assay: Growth inhibition of human HCT116 cells after 48 hrs by MTT assay
Assay type: functional, cell-based
Conditions: HCT-116, 48 h
Method in brief: as §1

IC50 [nM]	Compound
6180	COc1ccc(N(C)c2nc(C)nc3ccccc23)cc1OCCCCCC[Se]C#N
256	COc1ccc(N(C)c2nc(C)nc3ccccc23)cc1OCCCCC[Se]C#N
951	COc1ccc(N(C)c2nc(C)nc3ccccc23)cc1C(=O)OCC[Se]C#N
18	COc1ccc(N(C)c2nc(C)nc3ccccc23)cc1OCC[Se]C#N
512	COc1ccc(N(C)c2nc(C)nc3ccccc23)cc1OCCCC[Se]C#N
551	COc1ccc(N(C)c2nc(C)nc3ccccc23)cc1C(=O)OCCCCC[Se]C#N

Compound	IC50 [nM]
COc1ccc(N(C)c2nc(C)nc3ccccc23)cc1[Se]C	28
Cc1nc(N(C)c2ccc(OCC[Se]C#N)cc2)c2ccccc2n1	2290
Cc1nc(N(C)c2ccc([Se]C#N)c(F)c2)c2ccccc2n1	20

Test system: A549
Assay: Antimigratory activity against human A549 cells assessed as suppression of wound healing at 4 nM after 24 hrs by phase contrast microscopic method
Assay type: functional, cell-based
Conditions: not given
Method in brief: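 Scratch wound assay: A549 plated at 5 × 10⁴ cells/dish and grown 24 h before scraping with a 10 μL tip. Medium then swapped to serum-free DMEM containing compound (4 nM) for 24 h. After a PBS wash, wound images taken at 0 and 24 h; at least three independent experiments.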

Compound	Activity
COc1ccc(N(C)c2nc(C)nc3ccccc23)cc1	Active
C[Se]c1ccc(N(C)c2nc(C)nc3ccccc23)cc1F [listing 1 of 2 here]	Active

Species: Sus scrofa
Assay: Inhibition of porcine brain tubulin polymerization at 7.5 uM measured every 60 secs for 90 mins by DAPI staining based fluorescence assay relative to control
Conditions: not given
Method in brief: (§2)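 Purified tubulin was tested in a kit assay. Final buffer: 80 mM PIPES sesquisodium (pH 6.9), 2.0 mM MgCl₂, 0.5 mM EGTA, 1 mM GTP, 10.2% glycerol. Compound (0.1–10 μM) was prewarmed at 37 °C for 1 min before tubulin was added. DAPI reporter fluorescence (ex 340 / em 410 nm) was read every 60 s for 90 min. Area under the curve gave percent inhibition versus control and the IC50.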

Compound	inhibition [%]
COc1ccc(N(C)c2nc(C)nc3ccccc23)cc1	77.6
C[Se]c1ccc(N(C)c2nc(C)nc3ccccc23)cc1F [listing 1 of 2 here]	90.5

Test system: MDA-MB-231
Assay: Growth inhibition of human MDA-MB-231 cells after 48 hrs by MTT assay
Assay type: functional, cell-based
Conditions: MDA-MB-231, 48 h
Method in brief: as §1

IC50 [nM]	Compound
3550	COc1ccc(N(C)c2nc(C)nc3ccccc23)cc1OCCCCCC[Se]C#N
4410	COc1ccc(N(C)c2nc(C)nc3ccccc23)cc1OCCCCC[Se]C#N
1480	COc1ccc(N(C)c2nc(C)nc3ccccc23)cc1C(=O)OCC[Se]C#N
13	COc1ccc(N(C)c2nc(C)nc3ccccc23)cc1OCC[Se]C#N
1350	COc1ccc(N(C)c2nc(C)nc3ccccc23)cc1OCCCC[Se]C#N
851	COc1ccc(N(C)c2nc(C)nc3ccccc23)cc1C(=O)OCCCCC[Se]C#N

Compound	IC50 [nM]
COc1ccc(N(C)c2nc(C)nc3ccccc23)cc1[Se]C	10
Cc1nc(N(C)c2ccc(OCC[Se]C#N)cc2)c2ccccc2n1	317
Cc1nc(N(C)c2ccc([Se]C#N)c(F)c2)c2ccccc2n1	6

Test system: A549
Assay: Antitumor activity against human A549 cells xenografted in Balb/c mouse assessed as tumor growth inhibition at 2.5 mg/kg, ip treated once in 2 days for 10 days relative to control
Assay type: functional
Conditions: read-out: TGI
Method in brief: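 Male BALB/c nude mice, 5 weeks old, 18−20 g. Right flank injected sc with 0.1 mL of 1 × 10⁷ cells/mL log-phase A549 in FBS-free DMEM. At ~100 mm³, randomised into groups of 5 and dosed ip every 2 days; vehicle controls got equal volume. Tumour volume (0.5 × length × width²) and body weight recorded every 2 days.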

Compound	inhibition in vivo at 2.5 mg/kg [%]
COc1ccc(N(C)c2nc(C)nc3ccccc23)cc1 [VERUBULIN HYDROCHLORIDE]	68.6
Cc1nc(N(C)c2ccc([Se]C#N)cc2)c2ccccc2n1	69.8
C[Se]c1ccc(N(C)c2nc(C)nc3ccccc23)cc1F [listing 2 of 2 here]	77.2
C[Se]c1ccc(N(C)c2nc(C)nc3ccccc23)cc1	75.7

Test system: A549/CDDP
Assay: Growth inhibition of human A549/CDDP cells after 48 hrs by MTT assay
Assay type: functional, cell-based
Conditions: not given
Method in brief: as §1

Compound	IC50 [nM]
COc1ccc(/C=C\c2cc(OC)c(OC)c(OC)c2)cc1O [COMBRETASTATIN A4]	17
COc1cccc2c1C(=O)c1c(O)c3c(c(O)c1C2=O)C[C@@](O)(C(=O)CO)C[C@@H]3O[C@H]1C[C@H](N)[C@H](O)[C@H](C)O1 [DOXORUBICIN]	4590

Test system: LoVo
Assay: Growth inhibition of human LoVo cells after 48 hrs by MTT assay
Assay type: functional, cell-based
Conditions: not given
Method in brief: as §1

IC50 [nM]	Compound
8580	COc1ccc(N(C)c2nc(C)nc3ccccc23)cc1OCCCCCC[Se]C#N
5210	COc1ccc(N(C)c2nc(C)nc3ccccc23)cc1OCCCCC[Se]C#N
2960	COc1ccc(N(C)c2nc(C)nc3ccccc23)cc1C(=O)OCC[Se]C#N
19	COc1ccc(N(C)c2nc(C)nc3ccccc23)cc1OCC[Se]C#N
882	COc1ccc(N(C)c2nc(C)nc3ccccc23)cc1OCCCC[Se]C#N
714	COc1ccc(N(C)c2nc(C)nc3ccccc23)cc1C(=O)OCCCCC[Se]C#N

Compound	IC50 [nM]
COc1ccc(N(C)c2nc(C)nc3ccccc23)cc1[Se]C	3
Cc1nc(N(C)c2ccc(OCC[Se]C#N)cc2)c2ccccc2n1	547
Cc1nc(N(C)c2ccc([Se]C#N)c(F)c2)c2ccccc2n1	13

Species: Sus scrofa
Assay: Inhibition of porcine brain tubulin polymerization measured every 60 secs for 90 mins by DAPI staining based fluorescence assay
Conditions: not given
Method in brief: as §2

Compound	inhibition
C[Se]c1ccc(N(C)c2nc(C)nc3ccccc23)cc1F [listing 1 of 2 here]	Dose-dependent effect

Test system: HepG2
Assay: Growth inhibition of human HepG2 cells after 48 hrs by MTT assay
Assay type: functional, cell-based
Conditions: HepG2, 48 h
Method in brief: as §1

IC50 [nM]	Compound
4890	COc1ccc(N(C)c2nc(C)nc3ccccc23)cc1OCCCCCC[Se]C#N
5210	COc1ccc(N(C)c2nc(C)nc3ccccc23)cc1OCCCCC[Se]C#N
890	COc1ccc(N(C)c2nc(C)nc3ccccc23)cc1C(=O)OCC[Se]C#N
1890	COc1cccc2c1C(=O)c1c(O)c3c(c(O)c1C2=O)C[C@@](O)(C(=O)CO)C[C@@H]3O[C@H]1C[C@H](N)[C@H](O)[C@H](C)O1 [DOXORUBICIN]
14	COc1ccc(N(C)c2nc(C)nc3ccccc23)cc1OCC[Se]C#N
6460	COc1ccc(N(C)c2nc(C)nc3ccccc23)cc1OCCCC[Se]C#N
667	COc1ccc(N(C)c2nc(C)nc3ccccc23)cc1C(=O)OCCCCC[Se]C#N

Compound	IC50 [nM]
COc1ccc(/C=C\c2cc(OC)c(OC)c(OC)c2)cc1O [COMBRETASTATIN A4]	9
COc1ccc(N(C)c2nc(C)nc3ccccc23)cc1[Se]C	17
Cc1nc(N(C)c2ccc(OCC[Se]C#N)cc2)c2ccccc2n1	1680
Cc1nc(N(C)c2ccc([Se]C#N)c(F)c2)c2ccccc2n1	37

Test system: not listed separately
Assay: Resistance factor, ratio of IC50 for human A549/CDDP cells to IC50 for human A549 cells
Assay type: functional
Conditions: not given
Method in brief: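 MTT assay: log-phase cells were seeded at 5 × 10³/well for 24 h, then exposed to a concentration series for 48 h. MTT (5 mg/mL) was added for 4 h, formazan was dissolved in DMSO, and A570 was read. IC50 values came from dose–response curves of at least three independent experiments. Resistance factor = IC50 in the resistant line / IC50 in the parental sensitive line.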

Compound	Ratio IC50
COc1cccc2c1C(=O)c1c(O)c3c(c(O)c1C2=O)C[C@@](O)(C(=O)CO)C[C@@H]3O[C@H]1C[C@H](N)[C@H](O)[C@H](C)O1 [DOXORUBICIN]	1.58
